HUVEC inhibit: blocks proliferation of human endothelial cells. HUVEC proliferation, CellTiter-Glo luminescence, 72 h; hits give low values. 86,000 compounds, 1.1% hits. viability, % at 10 µM (by protocol). AID 648;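 active = viability at or below 30%; inactive = viability above 30%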
Ecoli WT expand: E. coli BW25113 growth inhibition, expanded screen | OD600 absorbance | growth inhibition, % at 100 µM | 98,000 compounds, 0.15% hits;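 active = growth inhibition above about 50% at one test dose, limit read from the data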;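 also: growth measured after 20 h incubation at 37 °C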
Fibroblast inh: blocks proliferation of human lung fibroblasts; 85,000 compounds, 1.1% hits; LL 47 human lung fibroblast viability, ATP luminescence; hits give low values; viability, % at 10 µM;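 active = viability at or below 50% in the single dose screen; inactive = viability above 50%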;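 also: compound exposure lasted 72 h before the ATP readout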
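Assay system: human lung fibroblast line LL 47, low passage. Input: 1,150 fibroblasts seeded per well. Times: overnight cell rest, 72 h compound treatment at 37 °C. Evaluation: % viability of median cell-only signal. Technique: luminescent ATP detection, CellTiter-Glo. Control set: cell-only wells, no compound.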
Jurkat tox 60K: cytotoxic compounds reducing Jurkat cell viability. 56,000 compounds, 1.2% hits. Jurkat E6.1 viability, ATP luminescence, 48 h. inhibition, % at 4 µM. AID 463;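 active = inhibition above the mean inhibition of all tested compounds plus 3 SD, cut at about 28% in these data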
H69AR inhibit: growth inhibitors of human H69AR lung tumor cells; AID 598; 85,000 compounds, 6% hits; H69AR lung tumor viability, ATP luminescence, 72 h; hits give low values; viability, % at 10 µM;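 active = viability at or below 40%; inactive = viability above 40%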;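 also: multidrug resistant small cell line overexpressing MRP-1 efflux transporter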
tolC growth inh: blocks growth of E. coli BW25113 tolC mutant; OD615; growth inhibition, % at 10 µM (by protocol); 65,000 compounds, 2.2% hits; AID 573;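 active = growth inhibition at or above a cutoff equal to the mean over every tested compound plus 3 SD, cut at about 60% in these data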;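 also: growth measured after 20 h incubation at 37 °C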
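test system = E. coli BW25113 ΔtolC::kan bacteria | medium = LB with kanamycin 50 µg/mL | signal = OD at 615 nm | schedule = 37 °C, 20 h exposure | evaluation = % inhibition of E. coli growth | compound dosing = one dose of 10 µM final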
Numbers stand for hits; . = inactive; / = not tested or not shown. Most compounds without a hit are left out; they make up all but 6.4% or so of the library.

SMILES	HUVEC inhibit	Ecoli WT expand	Fibroblast inh	Jurkat tox 60K	H69AR inhibit	tolC growth inh
O=[N+]([O-])c1c(C(Cl)Cl)nn(-c2ccccc2)c1N1CCCC1	/	.	/	/	/	/
COC(=O)\C(C(C)=O)=C(/C=C/C=C/C=C/N(C)C)N(C)C	.	.	.	/	.	/
Cc1cc(Cl)ccc1NC(=O)CSc1nnc(Cc2cccs2)n1Cc1ccco1	.	.	.	.	.	74.6
CCOc1ccc(N(CC(=O)NC2CCCCC2)C(=O)CSc2nnc(COc3ccccc3)o2)cc1	.	/	.	/	36	/
COc1cccc(NC(=O)N(CCCN2CCOCC2)C(C)c2cc3ccccc3o2)c1 (stereo not drawn)	.	.	.	/	32	/
O=C(c1ccc2c(c1)OCCO2)N1CCN(Cc2ccccc2)CC1	.	.	.	/	.	/
O=C1/C(=N/n2cnnc2)c2ccccc2N1Cc1ccccc1	.	.	.	.	17	.
COc1cc(C(=O)N2CCN(c3ccc(C)cc3C)CC2)cc(OC)c1OC	.	.	.	91	19	.
O=C(c1ccco1)n1nc(-c2ccc(Cl)cc2)nc1NCc1ccco1	.	.	.	.	36	.
COc1ccc(-c2ccc(-c3noc(-c4ccccc4C)n3)c(OC)n2)cc1	.	.	.	.	.	.
CCOC(=O)N1CCC(n2c(SCC(=O)NCc3ccccc3)nc3ccccc3c2=O)CC1	.	.	.	/	.	.
CC(=O)c1c(C)[nH]c(C(=O)OCC(=O)N(C)C)c1C	.	.	.	/	.	/
COc1cc2c(C#N)c(N3CCc4ccccc4C3)nc(N)c2c(N)n1	.	.	.	.	.	74
C=CCn1c(SCC(=O)Nc2ccc(C(=O)OC(C)C)cc2)nnc1-c1cccs1	.	.	30	.	25	.
Cc1ccccc1NC(=O)c1c(O)c2cccc3c2n(c1=O)CCC3	.	/	.	.	31	.
CC1=CC(C)(C)N(S(=O)(=O)c2ccc(F)cc2)c2ccccc21	.	.	.	/	19.3	/
C=CCNC(=S)Nc1ccc2nc(C)c(C)nc2c1	/	.	/	/	/	/
COc1cc2cc(C(c3nnnn3C(C)(C)C)N3CCc4ccccc43)c(=O)[nH]c2cc1OC (stereo not drawn)	.	.	.	.	.	.
COc1ccc(/C=C/C(=O)OC(C)CN2CCOCC2)cc1 (stereo not drawn)	/	.	/	/	/	/
COc1cccc(C(=O)Nc2cccc(NC(C)=O)c2)c1	.	.	/	.	32.6	.
COc1ccc(C2=CC(=O)OC3(CCCC3)O2)cc1	.	.	.	/	.	/
CC1CC(C)CN(C(=O)CSc2nc(Cc3cccs3)nc3ccccc23)C1 (stereo not drawn)	/	.	/	/	/	/
Cc1c(-c2nc(N)nc(Nc3ccc(F)cc3)n2)oc2ccccc12	.	.	.	.	21.4	.
CCC(c1nnnn1Cc1ccc(F)cc1)N(CCCO)Cc1cc2cc3c(cc2[nH]c1=O)OCO3 (stereo not drawn)	.	.	.	.	.	.
COc1ccc(-c2noc(CCC(=O)N(C)c3cccc(C)c3)n2)cc1	.	.	.	/	.	67.6
SMILES	HUVEC inhibit	Ecoli WT expand	Fibroblast inh	Jurkat tox 60K	H69AR inhibit	tolC growth inh
Brc1ccccc1OCCCn1cnc2ccccc21	16.4	.	.	/	.	/
Cn1c(NC(=O)c2cccc(Cn3cc(Cl)cn3)c2)nc2ccccc21	.	.	49.6	.	37.2	.
CCOC(=O)N1CCN(S(=O)(=O)c2cccc3ccc(C)nc23)CC1	.	.	.	.	.	.
CCSc1ccccc1C(=O)n1nnc2ccccc21	.	.	.	.	12	.
O=C(CN1CCN(S(=O)(=O)c2ccc(Cl)cc2)CC1)Nc1ccc2c(c1)OCCO2	.	.	.	.	.	.
Cc1ccc(S(=O)(=O)c2cc3c(=O)n4ccccc4nc3n(Cc3ccco3)c2=N)cc1C	.	.	.	.	7.8	.
CCCN1CCN(CCCNC(=O)CCNC(=O)Cn2ccc3ccccc3c2=O)CC1	.	.	.	/	.	/
C=CCNC(=S)N/N=C(\C)c1ccccn1	19	.	9.2	/	20	/
CC1(C)Cc2c(c(N3CCOCC3)nc3snc(Br)c23)CO1	.	.	.	/	19	.
Cc1ccc(-c2nn(-c3ccccc3)c3[nH]c(=O)c(CNCCN(C)C)cc23)cc1	.	/	.	.	17.2	.
CCC1CCCCN1c1nc(-c2ccncc2)nc2ccccc12 (stereo not drawn)	.	.	.	/	17	.
COc1ccc(C(=O)CSc2nnc(-c3ccc(S(=O)(=O)N4CCOCC4)cc3)o2)cc1	.	.	.	.	.	.
COCCn1nnnc1C(c1cc2cc(OC)ccc2[nH]c1=O)N1CCC(Cc2ccccc2)CC1 (stereo not drawn)	.	.	.	.	3.8	.
CCCCc1cc(=O)oc2cc(C)cc(OC(C)C(=O)O)c12 (stereo not drawn)	.	.	.	.	.	.
